Data: paper PMC9891086 (RSC Advances, 2023)

Experiments:
HepG2 cells = test: MTT cytotoxic activity assay against HepG2 cells; type: cell-based; details: Homo sapiens, HepG2, 48 h, read-out: IC50 inhibitory effect on HepG2 cells
Summary of the method: (§1)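 Cells seeded at 5 × 10^3 per well and grown 24 h, then exposed to a range of test compound concentrations for 48 h. Vehicle control was 0.1% DMSO and the positive control was adriamycin (10 μM). MTT was added from a 5 mg mL−1 stock for 4 h, and formazan was dissolved in DMSO. Viability was read at 490 nm, in three replicates per treatment.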

COX-2 = molecular target: T1, COX-2 (Homo sapiens, UniProt P35354); test: biochemical
T1 sequence (P35354 18-604): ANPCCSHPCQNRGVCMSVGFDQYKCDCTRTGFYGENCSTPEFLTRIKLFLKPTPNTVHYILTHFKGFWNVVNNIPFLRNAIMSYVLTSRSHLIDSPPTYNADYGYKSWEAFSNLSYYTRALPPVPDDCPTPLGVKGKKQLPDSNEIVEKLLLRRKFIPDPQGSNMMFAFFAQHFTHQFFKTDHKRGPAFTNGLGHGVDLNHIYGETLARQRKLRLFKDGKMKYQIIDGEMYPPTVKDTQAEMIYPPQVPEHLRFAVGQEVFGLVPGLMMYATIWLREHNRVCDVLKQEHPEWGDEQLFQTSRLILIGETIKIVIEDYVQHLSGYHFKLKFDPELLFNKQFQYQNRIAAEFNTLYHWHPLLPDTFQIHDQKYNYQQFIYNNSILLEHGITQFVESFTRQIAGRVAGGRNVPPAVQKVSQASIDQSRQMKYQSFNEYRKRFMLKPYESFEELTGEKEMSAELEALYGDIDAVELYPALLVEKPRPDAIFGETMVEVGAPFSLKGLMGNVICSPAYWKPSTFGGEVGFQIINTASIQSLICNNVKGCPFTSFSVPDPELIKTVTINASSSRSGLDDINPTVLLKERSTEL

Caco-2 cells = test: MTT cytotoxic activity assay against Caco-2 cells; type: cell-based; details: Homo sapiens, Caco-2, 48 h, read-out: IC50 inhibitory effect on Caco-2 cells
Summary of the method: as §1

Row | Structure (SMILES) | IC50 (HepG2 cells) [µM] | IC50 (COX-2) [µM] | IC50 (Caco-2 cells) [µM]
1 | CCCCCCCCC/C=C\CCCCCCCCC(=O)O [Compound 1, cis-10-eicosaenoic acid] | 25 ± 1.08 | 10.8 ± 0.3 | 
2 | CC[C@H](CC[C@@H](C)[C@H]1CC[C@H]2[C@@H]3CC(=O)C4=CC(=O)CC[C@]4(C)[C@H]3CC[C@]12C)C(C)C [Compound 3, stigmast-4-en-3,6-dione] |  | 67.9 ± 6.21 | 
3 | COc1cc(O)c(C(C)=O)c(OC)c1 [Compound 5, xanthoxylin] | 8.21 ± 1.12 | 123 ± 10.5 | 
4 | N[C@H]1CCC=C[C@H]1C(=O)O [Compound 14, (1R,6S)-6-aminocyclohex-2-ene-1-carboxylic acid] |  | 19.3 ± 3.58 | 
5 | c1cncc([C@@H]2CCCCN2)c1 [Compound 15, anabasine] |  | 150 ± 11 | 
6 | Oc1ccccc1CN1CCCC[C@H]1c1cccnc1 [Compound 16, (2S)-N-hydroxybenzylanabasine] |  | 24.2 ± 1.2 | 
7 | O=c1cc[nH]c(=O)[nH]1 [Compound 21, uracil] | 78.5 ± 4.41 | 146 ± 11 | 86 ± 2.96
8 | O=C1N[C@@H](O)C(O)=C1O [Compound 23, (S)-3,4,5-trihydroxy-1H-pyrrol-2 (5H)-one] |  | 149 ± 10 | 
9 | OCc1ccccc1O[C@@H]1O[C@H](CO)[C@@H](O)[C@H](O)[C@H]1O [Compound 25, salicin] |  | 162 ± 10 | 
